Test results published in ChEMBL document CHEMBL1153883, “Cytotoxic, antioxidant activities and structure activity relationship of some newly synthesized terpenoidal oxaliplatin analogs” (Eur J Med Chem, 2009).

How the values were obtained:
[1] = Acute toxicity in Albino rat; type: organism-based; settings: in vivo
[2] = tested on: HT-29; assay: Cytotoxicity against human HT-29 cells at 50 ug/ml after 12 hrs by neutral red assay; type: functional
Procedure, shortened: (§1)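 HT-29 cells (Korean Cell Line Bank) were kept in DMEM with 10% FBS, penicillin and streptomycin at 37 °C under 5% CO2. Cells in 96-well plates were exposed to compounds for 12–48 h. The medium was replaced with fresh medium for neutral red uptake. Dye was extracted with 50% ethanol containing 50 mM sodium citrate (pH 4.2), and absorbance was read at 510 nm after 20 min.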

[3] = tested on: HT-29; assay: Cytotoxicity against human HT-29 cells at 50 ug/ml after 24 hrs by neutral red assay; type: functional; procedure, shortened: as §1
[4] = tested on: HT-29; assay: Cytotoxicity against human HT-29 cells at 50 ug/ml after 48 hrs by neutral red assay; type: functional; procedure, shortened: as §1
[5] = tested on: HT-29; assay: Cytotoxicity against human HT-29 cells at 100 ug/ml after 12 hrs by neutral red assay; type: functional; procedure, shortened: as §1
[6] = tested on: HT-29; assay: Cytotoxicity against human HT-29 cells at 100 ug/ml after 24 hrs by neutral red assay; type: functional; procedure, shortened: as §1
[7] = tested on: HT-29; assay: Cytotoxicity against human HT-29 cells at 100 ug/ml after 48 hrs by neutral red assay; type: functional; procedure, shortened: as §1
[8] = tested on: HT-29; assay: Cytotoxicity against human HT-29 cells at 150 ug/ml after 12 hrs by neutral red assay; type: functional; procedure, shortened: as §1
[9] = tested on: HT-29; assay: Cytotoxicity against human HT-29 cells at 150 ug/ml after 24 hrs by neutral red assay; type: functional; procedure, shortened: as §1
[10] = Antioxidant activity assessed as superoxide anion scavenging activity by NBT reduction method; type: functional; design: concentration or dose not given beside the values
Procedure, shortened: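 Superoxide was generated by […]xanthine oxidase. Sample in 100 mM phosphate buffer (pH ~7.0) with xanthine oxidase (1.65 × 10^-2 units/ml) and NBT at 25 °C. The reaction was started by adding xanthine and followed by NBT reduction absorbance. Scavenging % was calculated from the absorbance increase with sample versus without sample (control).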

[11] = Antioxidant activity assessed as superoxide anion scavenging activity by NBT reduction method relative to Vitamin C; type: functional; design: concentration or dose not given beside the values

Question: Which LD50 [1] does the source give for `CC1(C)[C@H](O)[C@@H](O)C[C@]2(C)[C@H]3C(=O)C=C4[C@@H]5C[C@@](C)(C(=O)O)CC[C@]5(C)CC[C@@]4(C)[C@]3(C)CC[C@@H]12` here?
Answer: The LD50 was 656 mg/kg.

Question: For `COC(=O)[C@@]1(C)CC[C@]2(C)CC[C@]3(C)C(=CC(=O)[C@@H]4[C@@]5(C)C[C@H](O)[C@@H](O)C(C)(C)[C@@H]5CC[C@]43C)[C@@H]2C1`, which LD50 [1] is on record?
Answer: Its LD50 is 793 mg/kg.

Question: And the Activity [2]?
Answer: The Activity was 19%.

Question: What about the Activity [3] of the same compound?
Answer: Its Activity is 21%.

Question: And the Activity [4]?
Answer: Its Activity is 33%.

Question: What about the Activity [5] of the same compound?
Answer: The Activity was 39%.

Question: What about the Activity [6] of the same compound?
Answer: Its Activity is 41%.

Question: What about the Activity [7] of the same compound?
Answer: The Activity was 42%.

Question: And the Activity [8]?
Answer: The Activity was 40%.

Question: And the Activity [9]?
Answer: Its Activity is 52%.

Question: And the Activity [10]?
Answer: Its Activity is 65.1%.

Question: What about the Activity [11] of the same compound?
Answer: Its Activity is 1.45%.

Question: For `COC(=O)[C@]12CC[C@@H](C)[C@H](C)[C@H]1C1=CC[C@@H]3[C@@]4(C)C[C@@H](N=[N+]=[N-])[C@H](N=[N+]=[N-])C(C)(C)[C@@H]4CC[C@@]3(C)[C@]1(C)CC2`, which LD50 [1] is on record?
Answer: The LD50 was 825 mg/kg.

Question: What about the Activity [2] of the same compound?
Answer: Its Activity is 33%.

Question: And the Activity [3]?
Answer: Its Activity is 35%.

Question: And the Activity [4]?
Answer: The Activity was 40%.

Question: And the Activity [5]?
Answer: The Activity was 44%.

Question: What about the Activity [6] of the same compound?
Answer: The Activity was 48%.

Question: And the Activity [7]?
Answer: Its Activity is 55%.

Question: What about the Activity [8] of the same compound?
Answer: The Activity was 61%.

Question: What about the Activity [9] of the same compound?
Answer: The Activity was 66%.

Question: What about the Activity [10] of the same compound?
Answer: The Activity was 69.1%.

Question: And the Activity [11]?
Answer: Its Activity is 1.54%.

Question: Which results are given for `COC(=O)[C@]12CC[C@@H](C)[C@H](C)[C@H]1C1=CC[C@@H]3[C@@]4(C)C[C@@H](N)[C@H](N)C(C)(C)[C@@H]4CC[C@@]3(C)[C@]1(C)CC2`?
Answer: LD50 [1]: 836 mg/kg; Activity [2]: 44%; Activity [3]: 47%; Activity [4]: 50%; Activity [5]: 56%; Activity [6]: 60%; Activity [7]: 62%; Activity [8]: 70%; Activity [9]: 75%; Activity [10]: 74.2%; Activity [11]: 1.65%

Question: With `COC(=O)[C@@]1(C)CC[C@]2(C)CC[C@]3(C)C(=CC(=O)[C@@H]4[C@@]5(C)C[C@H](N)[C@@H](N)C(C)(C)[C@@H]5CC[C@]43C)[C@@H]2C1` as the compound, how does the LD50 [1] read?
Answer: Its LD50 is 893 mg/kg.

Question: And the Activity [2]?
Answer: Its Activity is 40%.

Question: What about the Activity [3] of the same compound?
Answer: The Activity was 43%.

Question: And the Activity [4]?
Answer: Its Activity is 45%.

Question: And the Activity [5]?
Answer: Its Activity is 48%.

Question: And the Activity [6]?
Answer: The Activity was 50%.

Question: And the Activity [7]?
Answer: Its Activity is 58%.

Question: What about the Activity [8] of the same compound?
Answer: Its Activity is 65%.

Question: And the Activity [9]?
Answer: Its Activity is 70%.

Question: And the Activity [10]?
Answer: Its Activity is 70.1%.

Question: What about the Activity [11] of the same compound?
Answer: Its Activity is 1.56%.

Question: Which LD50 [1] does the source give for `COC(=O)[C@]12CC[C@@H](C)[C@H](C)[C@H]1C1=CC[C@@H]3[C@@]4(C)C[C@@H](O)[C@H](O)C(C)(C)[C@@H]4CC[C@@]3(C)[C@]1(C)CC2` [COROSOLIC ACID METHYL ESTER] here?
Answer: The LD50 was 818 mg/kg.

Question: And the Activity [2]?
Answer: Its Activity is 22%.

Question: What about the Activity [3] of the same compound?
Answer: Its Activity is 29%.

Question: What about the Activity [4] of the same compound?
Answer: The Activity was 35%.

Question: And the Activity [5]?
Answer: The Activity was 40%.

Question: And the Activity [6]?
Answer: The Activity was 44%.

Question: And the Activity [7]?
Answer: The Activity was 50%.

Question: What about the Activity [8] of the same compound?
Answer: Its Activity is 53%.

Question: And the Activity [9]?
Answer: Its Activity is 58%.

Question: What about the Activity [10] of the same compound?
Answer: Its Activity is 68%.

Question: What about the Activity [11] of the same compound?
Answer: Its Activity is 1.51%.

Question: Which LD50 [1] does the source give for `C[C@H]1[C@H](C)CC[C@]2(C(=O)O)CC[C@]3(C)C(=CC[C@@H]4[C@@]5(C)C[C@@H](O)[C@H](O)C(C)(C)[C@@H]5CC[C@]43C)[C@H]12` [COROSOLIC ACID] here?
Answer: The LD50 was 816 mg/kg.

Question: Which Activity [10] does the source give for `O=C1O[C@H]([C@@H](O)CO)C(O)=C1O` here?
Answer: The Activity was 45%.

Question: And the Activity [11]?
Answer: Its Activity is 1%.

Question: With `COC(=O)[C@@]1(C)CC[C@]2(C)CC[C@]3(C)C(=CC(=O)[C@@H]4[C@@]5(C)C[C@H](N=[N+]=[N-])[C@@H](N=[N+]=[N-])C(C)(C)[C@@H]5CC[C@]43C)[C@@H]2C1` as the compound, how does the LD50 [1] read?
Answer: The LD50 was 898 mg/kg.

Question: What about the Activity [2] of the same compound?
Answer: The Activity was 29%.

Question: And the Activity [3]?
Answer: Its Activity is 31%.

Question: What about the Activity [4] of the same compound?
Answer: The Activity was 36%.

Question: And the Activity [5]?
Answer: Its Activity is 42%.

Question: And the Activity [6]?
Answer: Its Activity is 46%.

Question: And the Activity [7]?
Answer: The Activity was 52%.

Question: And the Activity [8]?
Answer: The Activity was 55%.

Question: And the Activity [9]?
Answer: Its Activity is 60%.

Question: What about the Activity [10] of the same compound?
Answer: Its Activity is 68.1%.

Question: What about the Activity [11] of the same compound?
Answer: Its Activity is 1.51%.
